Test results: ChEMBL document CHEMBL2150909, “Imidazo[1,2-a]pyridines: orally active positive allosteric modulators of the metabotropic glutamate 2 receptor” (J Med Chem, 2012)
Each block holds one molecule with its values, some of them ahead of it.

Columns and labels:
[1] = Metabolic stability of human liver microsomes assessed as compound metabolized at 5 uM after 15 mins; type: ADME, Microsome; settings: read-out: Drug metabolism
Summary of the method: (§1)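 Test compound at 5 μM incubated 15 min with rat or human liver microsomes; read-out is percent of compound metabolized.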

[2] = Metabolic stability of Sprague-Dawley rat liver microsomes assessed as compound metabolized at 5 uM after 15 mins; type: ADME, Microsome; settings: read-out: Drug metabolism; summary of the method: as §1
[3] = target: T1, Metabotropic glutamate receptor 2 (Homo sapiens, UniProt Q14416); test: Agonist activity at human mGlu 2 expressed in CHO cells assessed as [35S]GTPgammaS binding by liquid scintillation analysis; type: functional, cell-based
Summary of the method: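 Membranes from butyrate-stimulated (5 mM, 24 h) CHO cells expressing human mGlu2. Preincubated 30 min at 30 °C in HEPES pH 7.4 with NaCl, MgCl2, 50 μM GDP and saponin; modulator 0.3 nM–50 μM, no added glutamate. [35S]GTPγS 0.1 nM final, 30 min at 30 °C, filtered, scintillation counted. Nonspecific binding defined with cold GTP; 11 concentrations in duplicate, ≥3 curves.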
Target sequence in this assay (Q14416 whole entry): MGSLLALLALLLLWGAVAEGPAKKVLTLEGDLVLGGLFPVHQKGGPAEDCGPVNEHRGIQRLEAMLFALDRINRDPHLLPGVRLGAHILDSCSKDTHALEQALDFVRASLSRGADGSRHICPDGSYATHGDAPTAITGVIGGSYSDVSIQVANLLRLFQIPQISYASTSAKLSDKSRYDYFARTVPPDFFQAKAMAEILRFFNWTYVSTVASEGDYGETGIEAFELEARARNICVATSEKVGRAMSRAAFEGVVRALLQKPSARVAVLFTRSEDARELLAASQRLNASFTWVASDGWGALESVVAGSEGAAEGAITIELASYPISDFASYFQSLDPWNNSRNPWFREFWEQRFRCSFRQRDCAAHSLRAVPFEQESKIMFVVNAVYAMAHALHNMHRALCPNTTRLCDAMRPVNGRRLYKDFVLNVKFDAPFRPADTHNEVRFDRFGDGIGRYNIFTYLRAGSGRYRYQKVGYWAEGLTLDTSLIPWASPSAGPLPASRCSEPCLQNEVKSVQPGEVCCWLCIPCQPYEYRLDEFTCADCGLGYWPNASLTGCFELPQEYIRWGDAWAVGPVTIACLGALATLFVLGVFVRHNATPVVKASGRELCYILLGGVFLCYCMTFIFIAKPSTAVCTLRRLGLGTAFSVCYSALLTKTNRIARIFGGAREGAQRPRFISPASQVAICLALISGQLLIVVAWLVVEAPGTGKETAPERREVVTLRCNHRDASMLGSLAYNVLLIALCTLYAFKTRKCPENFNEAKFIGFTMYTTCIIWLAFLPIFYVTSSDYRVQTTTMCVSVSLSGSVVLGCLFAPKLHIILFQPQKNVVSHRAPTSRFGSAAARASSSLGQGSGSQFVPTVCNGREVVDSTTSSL

[4] = target: T1, Metabotropic glutamate receptor 2; test: Agonist activity at human mGlu 2 expressed in CHO cells by PAM assay relative to glutamate; type: functional, cell-based
Summary of the method: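 The assay measured [35S]GTPγS binding to membranes from CHO cells expressing human mGluR2. Cells were butyrate-stimulated (5 mM, 24 h) before membranes were prepared. Membranes were preincubated for 30 min at 30 °C in HEPES pH 7.4 buffer (NaCl, MgCl2, 50 μM GDP) with compound (0.3 nM–50 μM, 11 concentrations) plus EC25 glutamate. [35S]GTPγS (0.1 nM final) was then added for 30 min at 30 °C. Bound label was collected by filtration and counted. Runs were done at least in triplicate with duplicate points, and a four-parameter logistic fit gave the values.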
Target sequence in this assay (Q14416 19-872 limits assumed): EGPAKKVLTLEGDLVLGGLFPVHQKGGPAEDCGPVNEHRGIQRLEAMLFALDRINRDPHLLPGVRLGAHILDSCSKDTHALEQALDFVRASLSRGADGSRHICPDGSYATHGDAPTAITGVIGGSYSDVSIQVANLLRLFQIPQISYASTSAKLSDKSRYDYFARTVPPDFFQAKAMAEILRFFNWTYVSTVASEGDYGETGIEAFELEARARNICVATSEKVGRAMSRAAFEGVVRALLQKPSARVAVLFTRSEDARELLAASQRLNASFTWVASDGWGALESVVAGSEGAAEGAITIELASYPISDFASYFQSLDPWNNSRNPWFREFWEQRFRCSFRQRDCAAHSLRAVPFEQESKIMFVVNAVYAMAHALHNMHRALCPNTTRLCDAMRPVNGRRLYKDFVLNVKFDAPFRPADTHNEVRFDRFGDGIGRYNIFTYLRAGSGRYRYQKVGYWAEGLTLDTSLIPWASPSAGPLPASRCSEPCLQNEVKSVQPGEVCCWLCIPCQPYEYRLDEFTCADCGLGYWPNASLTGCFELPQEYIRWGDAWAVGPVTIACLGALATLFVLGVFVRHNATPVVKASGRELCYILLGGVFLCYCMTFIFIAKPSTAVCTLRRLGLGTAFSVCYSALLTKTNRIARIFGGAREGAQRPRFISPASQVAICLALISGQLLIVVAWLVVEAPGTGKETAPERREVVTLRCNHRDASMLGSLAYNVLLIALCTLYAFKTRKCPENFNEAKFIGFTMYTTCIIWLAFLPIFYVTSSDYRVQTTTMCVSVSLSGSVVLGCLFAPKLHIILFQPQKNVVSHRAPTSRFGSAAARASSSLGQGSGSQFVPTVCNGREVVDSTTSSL

[5] = Half life in Sprague-Dawley rat at 10 mg/kg, po and 2.5 mg/kg, iv; type: ADME, organism-based; settings: in vivo
Summary of the method: (§2)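 Rat PK: compounds formulated in 20% HP-β-CD at pH 4 and given orally and intravenously. Values are geometric means of at least two runs ± SEM.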

[6] = AUC (0 to infinity) in Sprague-Dawley rat at 10 mg/kg, po and 2.5 mg/kg, iv; type: ADME, organism-based; settings: plasma; summary of the method: as §2
[7] = Clearance in Sprague-Dawley rat at 10 mg/kg, po and 2.5 mg/kg, iv; type: ADME, organism-based; settings: in vivo
[8] = Ratio of drug level in brain to plasma of SPF Swiss mouse at 10 mg/kg, sc after 2 hrs; type: ADME, organism-based; design: dose 10 mg/kg, route subcutaneous; settings: read-out: BPR
Summary of the method: (§3)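 Male Swiss SPF mice, single subcutaneous dose of 10 mg/kg in 20% HP-β-CD at pH 4. Brain levels (ng/g) and plasma levels (ng/mL) measured at the stated time after dosing; brain-to-plasma ratio taken from these. Geometric mean of at least two runs ± SEM.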

[9] = Cmax in Sprague-Dawley rat at 10 mg/kg, po and 2.5 mg/kg, iv; type: ADME, organism-based; settings: in vivo; summary of the method: as §2
[10] = Drug uptake in SPF Swiss mouse brain at 10 mg/kg, sc after 1 hr; type: ADME, organism-based; design: dose 10 mg/kg, route subcutaneous; settings: read-out: Drug uptake
Summary of the method: (§4)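 Male Swiss SPF mice dosed subcutaneously at 10 mg/kg in 20% HP-β-CD, pH 4. Brain levels measured in ng/g and plasma levels in ng/mL at the stated time, with brain/plasma ratio; geometric mean of at least two runs ± SEM.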

[11] = Drug uptake in SPF Swiss mouse brain at 10 mg/kg, sc after 2 hrs; type: ADME, organism-based; design: dose 10 mg/kg, route subcutaneous; settings: read-out: Drug uptake; summary of the method: as §4
[12] = Ratio of drug level in brain to plasma of SPF Swiss mouse at 10 mg/kg, sc after 1 hr; type: ADME, organism-based; design: dose 10 mg/kg, route subcutaneous; settings: read-out: BPR; summary of the method: as §3
[13] = Plasma concentration in SPF Swiss mouse at 10 mg/kg, sc after 2 hrs; type: ADME, organism-based; design: dose 10 mg/kg, route subcutaneous; summary of the method: as §4
[14] = Plasma concentration in SPF Swiss mouse at 10 mg/kg, sc after 4 hrs; type: ADME, organism-based; design: dose 10 mg/kg, route subcutaneous; summary of the method: as §4
[15] = Tmax in Sprague-Dawley rat at 10 mg/kg, po and 2.5 mg/kg, iv; type: ADME, organism-based; settings: in vivo; summary of the method: as §2
[16] = Oral bioavailability in Sprague-Dawley rat at 10 mg/kg; type: ADME, organism-based; settings: in vivo
Summary of the method: (§5)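 Male Sprague-Dawley rats given 10 mg/kg orally and/or 1.25 mg/kg intravenously; compound formulated in 20% HP-β-CD at pH 4. Cmax, tmax, AUC0−inf, t1/2, clearance and oral bioavailability F derived from plasma levels; geometric mean of at least two runs ± SEM.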

[17] = Ratio of drug level in brain to plasma of SPF Swiss mouse at 10 mg/kg, sc after 4 hrs; type: ADME, organism-based; design: dose 10 mg/kg, route subcutaneous; settings: read-out: BPR; summary of the method: as §3
[18] = Drug uptake in SPF Swiss mouse brain at 10 mg/kg, sc after 4 hrs; type: ADME, organism-based; design: dose 10 mg/kg, route subcutaneous; settings: read-out: Drug uptake; summary of the method: as §4
[19] = Plasma concentration in SPF Swiss mouse at 10 mg/kg, sc after 1 hr; type: ADME, organism-based; design: dose 10 mg/kg, route subcutaneous; summary of the method: as §4
[20] = AUC (0 to infinity) in Sprague-Dawley rat at 10 mg/kg, po and 1.25 mg/kg, iv; type: ADME, organism-based; settings: plasma; summary of the method: as §5
[21] = Cmax in Sprague-Dawley rat at 10 mg/kg, po and 1.25 mg/kg, iv; type: ADME, organism-based; settings: in vivo; summary of the method: as §5
[22] = Half life in Sprague-Dawley rat at 10 mg/kg, po and 1.25 mg/kg, iv; type: ADME, organism-based; settings: in vivo; summary of the method: as §5
[23] = Tmax in Sprague-Dawley rat at 10 mg/kg, po and 1.25 mg/kg, iv; type: ADME, organism-based; settings: in vivo
Summary of the method: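 Rat pharmacokinetics in Sprague−Dawley rats: oral 10 mg/kg and intravenous 1.25 mg/kg, formulated in 20% HP-β-CD at pH 4. Plasma profiles used for Cmax, tmax, AUC0−inf and t1/2. Reported as geometric means of at least two runs ± SEM.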

[24] = Clearance in Sprague-Dawley rat at 10 mg/kg, po and 1.25 mg/kg, iv; type: ADME, organism-based; settings: in vivo; summary of the method: as §5

metabolised at 0.25 h, 5 µM [1]: 35%
metabolised at 0.25 h, 5 µM [2]: 49%
EC50 [3]: 320 nM
Emax [4]: 277%
Structure (SMILES): N#Cc1c(-c2cc(Cl)c3[nH]ccc3c2)ccn2c(CC(F)(F)F)cnc12

metabolised at 0.25 h, 5 µM [1]: 1%
metabolised at 0.25 h, 5 µM [2]: 70%
Emax [4]: 193%
Structure (SMILES): FC(F)(F)Cc1cnc2c(Cl)c(-c3cc(Cl)c4c(ccn4CC4CC4)c3)ccn12

metabolised at 0.25 h, 5 µM [1]: 45%
metabolised at 0.25 h, 5 µM [2]: 100%
EC50 [3]: 1660 nM
Emax [4]: 232%
Structure (SMILES): N#Cc1c(-c2ccc3c(c2)OCCN3)ccn2c(CC(F)(F)F)cnc12

metabolised at 0.25 h, 5 µM [1]: 28%
metabolised at 0.25 h, 5 µM [2]: 55%
Emax [4]: 154%
Structure (SMILES): Cn1ccc2cc(-c3ccn4c(CC(F)(F)F)cnc4c3C#N)ccc21

The remaining lines, values behind:

Structure (SMILES): Cn1ccc2cc(-c3ccn4c(CC(F)(F)F)cnc4c3C#N)cc(Cl)c21
metabolised at 0.25 h, 5 µM [1]: 51%
metabolised at 0.25 h, 5 µM [2]: 62%
EC50 [3]: 120 nM
Emax [4]: 184%

Structure (SMILES): N#Cc1c(-c2ccc3c(ccn3[C@H]3CC[C@H](O)CC3)c2)ccn2c(CC(F)(F)F)cnc12
metabolised at 0.25 h, 5 µM [1]: 4%
half-life [5]: 2.8 h
AUC(0-inf) [6]: 7520 ng·h/mL
metabolised at 0.25 h, 5 µM [2]: 15%
clearance [7]: 11.7 mL/min/kg
EC50 [3]: 330 nM
Kp at 2 h [8]: 0.1
Emax [4]: 237%
Cmax [9]: 1060 ng/mL
concentration at 1 h [10]: 322 ng/g
concentration at 2 h [11]: 469 ng/g
Kp at 1 h [12]: 0.1
concentration at 2 h [13]: 4500 ng/mL
concentration at 4 h [14]: 3860 ng/mL
Tmax [15]: 1.7 h
bioavailability [16]: 50%
Kp at 4 h [17]: 0.1
concentration at 4 h [18]: 280 ng/g
concentration at 1 h [19]: 4170 ng/mL

Structure (SMILES): N#Cc1c(-c2ccc3c(ccn3CC3CC3)c2)ccn2c(CC(F)(F)F)cnc12
metabolised at 0.25 h, 5 µM [1]: 24%
metabolised at 0.25 h, 5 µM [2]: 40%
EC50 [3]: 190 nM
Emax [4]: 230%

Structure (SMILES): N#Cc1c(-c2ccc(Oc3ccccc3)cc2)ccn2c(CC(F)(F)F)cnc12
metabolised at 0.25 h, 5 µM [1]: 23%
metabolised at 0.25 h, 5 µM [2]: 23%
AUC(0-inf) [20]: 714 ng·h/mL
Cmax [21]: 274 ng/mL
Kp at 2 h [8]: 1.7
half-life [22]: 2.1 h
concentration at 1 h [10]: 1840 ng/g
concentration at 2 h [11]: 1530 ng/g
Kp at 1 h [12]: 1.8
concentration at 2 h [13]: 893 ng/mL
concentration at 4 h [14]: 114 ng/mL
Tmax [23]: 0.5 h
bioavailability [16]: 27%
Kp at 4 h [17]: 1.9
clearance [24]: 56.7 mL/min/kg
concentration at 4 h [18]: 221 ng/g
concentration at 1 h [19]: 1040 ng/mL
